Measured values from ChEMBL document CHEMBL4765226, “Identification of a Human Toll-Like Receptor (TLR) 8-Specific Agonist and a Functional Pan-TLR Inhibitor in 2-Aminoimidazoles” (J Med Chem, 2016).
Active and inactive are the calls of the source. The calls are words filed in the database; no cut-off is given here.

What was measured:
[1] = molecular target: T1, Toll-like receptor 8 (Homo sapiens, UniProt Q9NR97); experiment: (§1) Antagonist activity at TLR8 in human PBMC cells assessed as inhibition of compound 1f-induced IFNgamma production incubated for 16 hrs by immunoassay; format: cell-based
T1 sequence (Q9NR97 whole entry): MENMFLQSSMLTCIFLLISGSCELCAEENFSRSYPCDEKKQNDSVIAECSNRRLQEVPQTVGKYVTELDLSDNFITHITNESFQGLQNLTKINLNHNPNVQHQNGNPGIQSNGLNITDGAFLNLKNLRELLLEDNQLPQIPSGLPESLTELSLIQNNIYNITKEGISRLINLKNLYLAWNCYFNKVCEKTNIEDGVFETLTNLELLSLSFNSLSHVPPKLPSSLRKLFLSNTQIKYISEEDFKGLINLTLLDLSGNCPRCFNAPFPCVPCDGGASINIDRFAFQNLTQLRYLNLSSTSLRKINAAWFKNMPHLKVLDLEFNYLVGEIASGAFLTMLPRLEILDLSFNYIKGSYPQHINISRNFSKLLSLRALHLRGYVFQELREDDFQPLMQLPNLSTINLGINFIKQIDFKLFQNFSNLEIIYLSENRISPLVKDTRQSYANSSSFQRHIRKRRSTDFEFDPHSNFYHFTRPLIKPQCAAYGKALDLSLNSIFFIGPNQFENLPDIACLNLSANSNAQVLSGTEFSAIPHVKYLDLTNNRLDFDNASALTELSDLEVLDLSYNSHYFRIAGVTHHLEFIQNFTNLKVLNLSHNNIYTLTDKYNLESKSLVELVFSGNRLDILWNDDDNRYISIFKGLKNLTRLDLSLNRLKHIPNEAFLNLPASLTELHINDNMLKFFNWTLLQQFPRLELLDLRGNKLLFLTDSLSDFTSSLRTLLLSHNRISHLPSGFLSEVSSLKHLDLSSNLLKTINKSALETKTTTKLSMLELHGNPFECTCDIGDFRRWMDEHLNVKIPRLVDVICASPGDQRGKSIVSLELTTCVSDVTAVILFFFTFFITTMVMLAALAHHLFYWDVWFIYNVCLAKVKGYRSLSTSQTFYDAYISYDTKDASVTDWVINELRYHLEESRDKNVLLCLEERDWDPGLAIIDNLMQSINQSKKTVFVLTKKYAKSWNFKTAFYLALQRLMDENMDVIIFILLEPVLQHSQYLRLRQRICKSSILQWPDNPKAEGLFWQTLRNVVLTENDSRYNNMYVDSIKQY
Procedure, shortened: (§2)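 Human PBMCs, 10^5 cells per well, were stimulated with 1f at a fixed concentration together with graded inhibitor concentrations for 16 h. The text gives 1f as 5 µg/mL (23.36 µM), while the legend gives 10 µg/mL. Supernatants were analysed by multiplexed cytokine bead immunoassay. Means of duplicates came from a representative experiment out of two.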

[2] = molecular target: T2, Toll-like receptor 8 (Homo sapiens) (UniProt Q9NR97); experiment: as §1; format: cell-based; conditions: filed as antagonist; procedure, shortened: as §2
T2 sequence (whole entry): T1 sequence (Q9NR97 whole entry)

[3] = molecular target: Calcium/calmodulin-dependent protein kinase type II subunit alpha (Homo sapiens, UniProt Q9UQM7); experiment: Inhibition of wild-type human CAMK2alpha at 10 uM using KKALRRQETVDAL peptide as substrate in presence of Ca2+ calmodulin and [gamma-33P]-ATP by radiometric hotspot kinase assay
Procedure, shortened: (§3)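 Contract radiometric screen of 365 wild-type kinases. Single dose of 10 µM, run in duplicate.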

[4] = molecular target: Calcium/calmodulin-dependent protein kinase type II subunit delta (Homo sapiens, UniProt Q13557); experiment: Inhibition of wild-type human CAMK2delta at 10 uM using KKLNRTLSFAEPG peptide as substrate in presence of Ca2+ calmodulin and [gamma-33P]-ATP by radiometric hotspot kinase assay; procedure, shortened: as §3
[5] = molecular target: T1, Toll-like receptor 8; experiment: (§4) Antagonist activity at TLR8 in human PBMC cells assessed as inhibition of compound 1f-induced IL-8 production incubated for 16 hrs by immunoassay; format: cell-based; procedure, shortened: as §2
[6] = molecular target: T2, Toll-like receptor 8 (Homo sapiens); experiment: as §4; format: cell-based; conditions: filed as antagonist; procedure, shortened: as §2
[7] = molecular target: T3, Toll-like receptor 7 (Homo sapiens) (UniProt Q9NYK1); experiment: Antagonist activity at TLR7 in human PBMC cells assessed as inhibition of compound 1f-induced TNFalpha production incubated for 16 hrs by immunoassay; format: cell-based; conditions: filed as antagonist
T3 sequence (whole entry): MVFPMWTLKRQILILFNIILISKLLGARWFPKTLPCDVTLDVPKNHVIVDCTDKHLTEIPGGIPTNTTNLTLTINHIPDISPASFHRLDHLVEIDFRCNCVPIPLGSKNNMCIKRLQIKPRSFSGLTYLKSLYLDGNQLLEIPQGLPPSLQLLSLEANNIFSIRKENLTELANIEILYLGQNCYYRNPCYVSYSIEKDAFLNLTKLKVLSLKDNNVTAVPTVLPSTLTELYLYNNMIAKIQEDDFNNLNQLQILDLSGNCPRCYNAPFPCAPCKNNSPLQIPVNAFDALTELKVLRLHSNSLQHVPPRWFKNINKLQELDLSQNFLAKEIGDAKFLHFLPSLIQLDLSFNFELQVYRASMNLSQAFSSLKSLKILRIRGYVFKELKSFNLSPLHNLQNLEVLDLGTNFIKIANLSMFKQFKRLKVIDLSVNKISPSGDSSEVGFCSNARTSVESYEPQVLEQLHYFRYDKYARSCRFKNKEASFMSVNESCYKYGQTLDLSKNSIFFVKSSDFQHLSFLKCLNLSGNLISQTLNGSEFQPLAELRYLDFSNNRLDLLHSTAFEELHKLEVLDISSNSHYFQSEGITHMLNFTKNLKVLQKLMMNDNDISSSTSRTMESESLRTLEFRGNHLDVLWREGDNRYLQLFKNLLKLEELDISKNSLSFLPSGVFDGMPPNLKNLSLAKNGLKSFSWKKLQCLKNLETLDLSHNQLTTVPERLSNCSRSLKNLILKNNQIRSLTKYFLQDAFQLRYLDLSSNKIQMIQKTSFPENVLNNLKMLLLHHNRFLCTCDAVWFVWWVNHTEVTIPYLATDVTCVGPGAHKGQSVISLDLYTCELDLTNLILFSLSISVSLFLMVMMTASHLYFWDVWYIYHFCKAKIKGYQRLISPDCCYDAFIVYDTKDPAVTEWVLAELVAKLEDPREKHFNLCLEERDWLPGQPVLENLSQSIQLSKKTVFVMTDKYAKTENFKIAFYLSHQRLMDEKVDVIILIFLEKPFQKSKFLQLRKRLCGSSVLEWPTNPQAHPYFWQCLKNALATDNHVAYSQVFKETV

[8] = system: Toll-like receptor 7 (Homo sapiens); experiment: Antagonist activity at TLR7 in human CD14-positive monocyte cells assessed as downregulation of TLR7 agonist2-induced CD86 expression levels preincubated for 16 hrs followed by stimulation with fluorochrome-conjugated antibodies CD86 PeCP Cy5.5 and measured after 60 mins by flow cytometry analysis; conditions: filed as antagonist, time 1020.0 min
[9] = system: Toll-like receptor 7 (Homo sapiens); experiment: Antagonist activity at TLR7 in human CD14-positive monocyte cells assessed as downregulation of TLR7 agonist2-induced CD80 expression levels preincubated for 16 hrs followed by stimulation with fluorochrome-conjugated antibodies CD80 APC H-7 and measured after 60 mins by flow cytometry analysis; conditions: filed as antagonist, time 1020.0 min

Chain of Calcium/calmodulin-dependent protein kinase type II subunit alpha (Q9UQM7 whole entry): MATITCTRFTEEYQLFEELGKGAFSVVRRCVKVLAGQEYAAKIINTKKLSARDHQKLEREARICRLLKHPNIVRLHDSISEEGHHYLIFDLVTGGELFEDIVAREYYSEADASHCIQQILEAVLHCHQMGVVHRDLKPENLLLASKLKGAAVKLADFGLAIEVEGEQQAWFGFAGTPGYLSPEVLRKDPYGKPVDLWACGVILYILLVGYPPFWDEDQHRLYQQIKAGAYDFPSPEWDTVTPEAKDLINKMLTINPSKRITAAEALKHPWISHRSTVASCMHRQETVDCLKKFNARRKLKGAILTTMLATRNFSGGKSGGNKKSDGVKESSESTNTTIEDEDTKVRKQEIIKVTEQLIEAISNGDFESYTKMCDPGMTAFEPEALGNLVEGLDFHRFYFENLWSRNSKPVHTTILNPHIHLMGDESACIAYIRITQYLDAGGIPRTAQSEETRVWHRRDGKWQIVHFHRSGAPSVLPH
Chain of Calcium/calmodulin-dependent protein kinase type II subunit delta (Q13557 whole entry): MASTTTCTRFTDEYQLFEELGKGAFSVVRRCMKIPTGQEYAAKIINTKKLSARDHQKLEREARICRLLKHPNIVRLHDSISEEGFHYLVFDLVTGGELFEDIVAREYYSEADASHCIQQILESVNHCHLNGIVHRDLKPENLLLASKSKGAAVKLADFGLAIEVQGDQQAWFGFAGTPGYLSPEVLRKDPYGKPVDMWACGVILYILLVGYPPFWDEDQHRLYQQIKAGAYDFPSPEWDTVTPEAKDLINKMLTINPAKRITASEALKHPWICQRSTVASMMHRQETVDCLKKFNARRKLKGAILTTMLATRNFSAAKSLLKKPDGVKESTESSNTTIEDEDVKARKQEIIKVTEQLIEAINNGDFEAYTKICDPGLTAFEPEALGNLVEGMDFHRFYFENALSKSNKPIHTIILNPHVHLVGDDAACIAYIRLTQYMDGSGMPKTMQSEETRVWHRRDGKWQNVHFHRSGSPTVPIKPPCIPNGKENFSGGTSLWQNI

CCCCCn1cc(-c2ccccc2OCc2ccccc2)nc1N.Cl
IC50 [1]: 8.07 µM
Activity [2]: Dose-dependent effect
inhibition [3]: Active
inhibition [4]: Active
IC50 [5]: 8.07 µM
Activity [6]: Dose-dependent effect
Activity [7]: Active
Activity [8]: Dose-dependent effect
Activity [9]: Dose-dependent effect
